Active and inactive are the calls of the source. No cut-off for these calls is given here.
Tests used:
[1] = Aqueous solubility of the compound; format: physicochemical; details: buffer
[2] = Cytotoxicity against human HepG2 cells assessed as reduction in cell viability measured after 72 hrs by MTT assay; format: cell-based
Summary of the method: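 HepG2 in MEM with 10% FBS, 5×10³ cells/well; 24 h attachment, then serial dilutions (DMSO <0.5% final) for 72 h at 37 °C, wells checked for precipitate. MTT 0.5 mg/mL for 2 h, formazan in DMSO, A570 with 630 nm reference. Viability versus untreated; doxorubicin positive control; CC50 from dose-response curve, triplicates, mean of three independent experiments.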

Plasmodium falciparum [3] = assay: Antiplasmodial activity against multidrug-resistant Plasmodium falciparum K1 infected in human erythrocytes assessed as reduction in parasite growth incubated for 72 hrs by SYBR green I fluorescence based assay; format: functional, organism-based; details: K1, Erythrocyte
[4] = Selectivity index, ratio of CC50 for cytotoxicity against human HepG2 cells to EC50 for antiplasmodial activity against multidrug-resistant Plasmodium falciparum K1 infected in human erythrocytes; format: toxicity, cell-based; details: read-out: Ratio CC50/EC50
[5] = Genotoxicity in human HepG2 cells assessed as induction of alkali labile sites at 1 mM measured after 2 hrs by alkali comet assay; details: hepg2, 1000 µM
[6] = Genotoxicity in human HepG2 cells assessed as induction of DNA strand breaks at 1 mM measured after 2 hrs by alkali comet assay; details: hepg2, 1000 µM
[7] = Aqueous solubility of the compound assessed as precipitation of the compound at >1.9 uM; format: physicochemical; details: buffer
[8] = Toxicity in human hepatocytes assessed as reduction in nuclei number up to 30 uM by microscopic analysis; format: cell-based, Hepatocyte
Summary of the method: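 Cryopreserved primary human hepatocytes, 80,000 per collagen-coated well in William's E medium, inoculated with 30,000 NF135 sporozoites/well and centrifuged. Serial drug dilutions added with sporozoites, renewed daily until 4% PFA fixation at day 6. Stained with anti-HSP70 and DAPI; hepatocyte nuclei counted across scanned microscopic fields, treated versus control.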

Plasmodium falciparum [9] = assay: Antiplasmodial activity against Plasmodium falciparum 3D7 assessed as reduction in parasite development by measuring defect in parasite replication at 0.3 uM measured after 48 hrs by DAPI/TPT staining based epifluorescence microscopic analysis; format: functional, organism-based
Summary of the method: (§1)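 Sorbitol-synchronized (5%) 3D7 blood-stage cultures expressing HA-tagged TPT, grown in RPMI-HEPES with 5% AlbuMAX II, 2% hematocrit, 1% O2/5% CO2, 37 °C; exposed 48 h to 0.3 μM or DMSO. Fixed in 4% PFA/0.0075% glutaraldehyde, Triton-permeabilized, stained with anti-HA plus Alexa 488 secondary and DAPI; imaged by epifluorescence with DIC.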

[10] = Cytotoxicity against African green monkey Vero cells assessed as reduction in cell viability measured after 48 hrs by MTT assay; format: cell-based; details: chlorocebus sabaeus
Summary of the method: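 Vero cells in MEM with 10% FBS; 5×10³ cells/well, 24 h attachment, then compound dilutions (DMSO <0.5% final) for 48 h at 37 °C. Precipitate check, MTT 0.5 mg/mL 2 h, DMSO solubilization, A570/630. Viability relative to untreated; doxorubicin control; CC50 from dose-response, triplicates, mean of three independent experiments.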

Plasmodium falciparum [11] = assay: Antiplasmodial activity against Plasmodium falciparum NF135 sporozoites infected in human hepatocytes assessed as reduction in parasite size without affecting parasite number incubated for 3 hrs with daily replacement of fresh medium containing compound until day 6 post infection by fluorescence microscopic analysis; format: functional, organism-based; details: Hepatocyte, time 6.0 day
Summary of the method: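 Cryopreserved primary human hepatocytes seeded at 80,000/well on collagen I in supplemented William's E, then infected with 30,000 NF135 sporozoites/well from A. stephensi salivary glands. Plates centrifuged 10 min, serial drug dilutions added at infection, washed at 3 h, drug medium renewed daily. Fixed day 6 in 4% PFA, EEFs stained with anti-HSP70 plus DAPI, counted by fluorescence microscopy or high-content imaging.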

[12] = Genotoxicity in human HepG2 cells assessed as induction of alkali labile sites at 5.6 uM measured after 2 to 72 hrs by alkali comet assay; format: cell-based; details: hepg2, 5.6 µM, time 2-72 hrs
Summary of the method: (§2)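 HepG2 (passage 11-15, EMEM with 10% FBS) exposed to 5.6 or 28 μM for 2 h or 72 h; vehicle 0.5% DMSO; 1 mM MMS 2 h positive control. Alkaline comet: lysis pH 10 at 4 °C 1 h, unwinding 40 min at pH >13, electrophoresis 1 V/cm 20 min. DAPI staining, % tail DNA; median of 50 comets per duplicate gel, mean of three experiments ±SD.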

Plasmodium falciparum [13] = assay: Antiplasmodial activity against Plasmodium falciparum 3D7 assessed as reduction in parasite development by measuring enriched culture in mid trophozite parasites at 0.3 uM measured after 48 hrs by DAPI/TPT staining based epifluorescence microscopic analysis; format: functional, organism-based; summary of the method: as §1
Plasmodium falciparum [14] = assay: Inhibition of apicoplast biogenesis in Plasmodium falciparum 3D7 assessed as loss of apicoplast at 0.3 uM measured after 48 hrs by DAPI/TPT staining based epifluorescence microscopic analysis; format: functional, organism-based; summary of the method: as §1
[15] = Cytotoxicity against CHO cells assessed as reduction in cell viability measured after 24 hrs by MTT assay; format: cell-based, Cricetulus griseus; details: chinese hamster
Summary of the method: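 CHO cells grown in RPMI with 10% FBS; 5×10³ cells/well, 24 h attachment, then compound dilutions (DMSO <0.5% final) for 24 h at 37 °C. Precipitate check, MTT 0.5 mg/mL 2 h, DMSO solubilization, A570/630. Percent viability against untreated; doxorubicin control; CC50 from dose-response, triplicates, mean of three independent experiments.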

Plasmodium falciparum [16] = assay: Inhibition of apicoplast development in hepatic stage of Plasmodium falciparum NF135 infected in human hepatocytes assessed as proportion of schizonts with partial and complete alteration of apicoplast signal at 30 uM incubated for 3 hrs with daily replacement of fresh medium containing compound until day 6 post infection by confocal microscopy; format: functional; design: scale not given: the % may be the effect or the level left; details: time 6 day
Summary of the method: (§3)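 Primary human hepatocytes infected with NF135 sporozoites (30,000/well), drug present from infection, washed at 3 h and renewed daily until fixing at day 6 (4% PFA). Apicoplast stained with anti-ACP antibody, parasites with anti-HSP70, DNA with DAPI, imaged by confocal microscopy. 100 parasites scored as normal or partially/completely altered apicoplast, given as percentage distribution.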

[17] = Genotoxicity in human HepG2 cells assessed as induction of DNA strand breaks at 5.6 uM measured after 2 to 72 hrs by alkali comet assay; format: cell-based; details: hepg2, 5.6 µM, time 2-72 hrs; summary of the method: as §2
Plasmodium falciparum [18] = assay: Inhibition of apicoplast biogenesis in Plasmodium falciparum 3D7 assessed as reduction in apicoplast development, elongation and branching at 0.3 uM measured after 48 hrs by DAPI/TPT staining based epifluorescence microscopic analysis; format: functional, organism-based; summary of the method: as §1
[19] = Genotoxicity in human HepG2 cells assessed as induction of alkali labile sites at 28 uM measured after 2 to 72 hrs by alkali comet assay; format: cell-based; details: hepg2, 28 µM, time 2-72 hrs; summary of the method: as §2
Plasmodium falciparum [20] = assay: Inhibition of apicoplast development in Plasmodium falciparum 3D7 assessed as delayed death phenotype at 0.3 uM measured during 48 hrs of three cycles of parasite development by SYBR green I based fluorescence assay; format: functional, organism-based
Summary of the method: (§4)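 3D7 cultures held at 0.3 μM or DMSO across three 48 h cycles, diluted 1/10 each cycle. At 48, 96 and 144 h, aliquots were lysed in SYBR Green I buffer (Tris pH 7.5, EDTA, saponin, Triton X-100) for 1 h at room temperature in the dark. Fluorescence read at 485/538 nm; growth expressed as treated/untreated ratio, n=3, SD.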

Plasmodium falciparum [21] = assay: Inhibition of apicoplast development in Plasmodium falciparum 3D7 assessed as reduction in parasite growth at 0.3 uM measured during 48 hrs of first cycle of parasite development by SYBR green I based fluorescence assay; format: functional, organism-based; summary of the method: as §4
Plasmodium falciparum [22] = assay: Inhibition of apicoplast development in hepatic stage of Plasmodium falciparum NF135 infected in human hepatocytes assessed as condensation of apicoplast protein ACP signal incubated for 3 hrs with daily replacement of fresh medium containing compound until day 6 post infection by confocal microscopy; format: functional, organism-based; details: time 6.0 day; summary of the method: as §3
[23] = Genotoxicity in human HepG2 cells assessed as induction of DNA strand breaks at 28 uM measured after 2 to 72 hrs by alkali comet assay; format: cell-based; details: hepg2, 28 µM, time 2-72 hrs; summary of the method: as §2
Plasmodium falciparum [24] = assay: Antiplasmodial activity against Plasmodium falciparum 3D7; format: functional, organism-based

| SMILES | solubility [1] | CC50 at 72 h [2] | EC50 (Plasmodium falciparum [3]) | selectivity ratio [4] | also measured |
| --- | --- | --- | --- | --- | --- |
| Fc1ccc(Sc2nc3ccccc3nc2C(Cl)(Cl)Cl)cc1 | Soluble | 30.8 µM | 0.36 µM | 85.6 |  |
| CCN(CC)CCCC(C)Nc1ccnc2cc(Cl)ccc12 (configuration not stated) [CHLOROQUINE] |  |  | 0.8 µM |  |  |
| COS(C)(=O)=O [METHANESULFONIC ACID METHYL ESTER] |  |  |  |  | Activity [5]: Toxic; Activity [6]: Toxic |
| O=[N+]([O-])c1ccc(Sc2nc3ccccc3nc2C(Cl)(Cl)Cl)cc1 | Soluble | 19.9 µM | 0.25 µM | 79.6 |  |
| COc1ccc(Cl)c(Sc2nc3ccccc3nc2C(Cl)(Cl)Cl)c1 | Soluble | 58.4 µM | 0.46 µM | 127 |  |
| O=C1C(O)=C([C@H]2CC[C@H](c3ccc(Cl)cc3)CC2)C(=O)c2ccccc21 [ATOVAQUONE] |  | > 15.6 µM | 0.001 µM |  |  |
| Fc1cccc(Sc2nc3ccccc3nc2C(Cl)(Cl)Cl)c1 | Soluble | 35.9 µM | 0.31 µM | 116 |  |
| FC(F)(F)Oc1ccc(Sc2nc3ccccc3nc2C(Cl)(Cl)Cl)cc1 | Soluble | 21 µM | 0.36 µM | 58.3 |  |
| FC(F)(F)c1ccc(Sc2nc3ccccc3nc2C(Cl)(Cl)Cl)cc1 | Soluble | 29.9 µM | 0.5 µM | 59.8 |  |
| ClC(Cl)(Cl)c1nc2ccccc2nc1Sc1ccc(Br)cc1 | Soluble | 42.2 µM | 0.46 µM | 93 |  |
| COc1ccc(Sc2nc3ccccc3nc2C(Cl)(Cl)Cl)cc1 |  | > 1.9 µM | 0.65 µM | > 3 | solubility [7]: Insoluble |
| c1ccc(Sc2cnc3ccccc3n2)cc1 |  | > 50 µM | > 50 µM |  |  |
| Clc1cccc(Sc2nc3ccccc3nc2C(Cl)(Cl)Cl)c1 | Soluble | 38.3 µM | 0.41 µM | 93.4 |  |
| ClC(Cl)(Cl)c1nc2ccccc2nc1Sc1ccccc1 | Soluble | 56 µM | 0.32 µM | 175 | Activity [8]: Non-Toxic; Activity (Plasmodium falciparum [9]): Active; CC50 at 48 h [10]: 63.5 µM; Activity (Plasmodium falciparum [11]): Dose-Dependent Effect; Activity [12]: Non-Toxic; Activity (Plasmodium falciparum [13]): Active; inhibition (Plasmodium falciparum [14]): Active; CC50 at 24 h [15]: 58.5 µM; Activity (Plasmodium falciparum [16]): 93%; Activity [17]: Non-Toxic; inhibition (Plasmodium falciparum [18]): Active; Activity [19]: Non-Toxic; Activity (Plasmodium falciparum [20]): Active; Activity (Plasmodium falciparum [21]): Active; inhibition (Plasmodium falciparum [22]): Active; Activity [23]: Non-Toxic |
| COc1ccccc1Sc1nc2ccccc2nc1C(Cl)(Cl)Cl | Soluble | 42.6 µM | 0.74 µM | 56.8 |  |
| Oc1cc(Cl)ccc1Oc1ccc(Cl)cc1Cl [TRICLOSAN] |  |  |  |  | EC50 (Plasmodium falciparum [24]): 1.55 µM |
| Clc1ccc(Sc2nc3ccccc3nc2C(Cl)(Cl)Cl)cc1 |  |  | 0.5 µM | 77.2 |  |
| Fc1ccccc1Sc1nc2ccccc2nc1C(Cl)(Cl)Cl | Soluble | 40.5 µM | 0.32 µM | 127 |  |
| Cc1nc2ccccc2nc1Sc1ccccc1 |  | > 25 µM | > 50 µM |  | Activity (Plasmodium falciparum [20]): inactive |
| C[C@H]1c2cccc(O)c2C(=O)C2=C(O)[C@]3(O)C(=O)C(C(N)=O)=C(O)[C@@H](N(C)C)[C@@H]3[C@@H](O)[C@@H]21 [DOXYCYCLINE] |  |  | 6 µM | 3.3 |  |
| Clc1ccccc1Sc1nc2ccccc2nc1C(Cl)(Cl)Cl | Soluble | 36.9 µM | 0.5 µM | 73.8 |  |
| FC(F)(F)c1nc2ccccc2nc1Sc1ccccc1 |  | > 50 µM | > 50 µM |  |  |
| Clc1ccc(Sc2nc3ccccc3nc2C(Cl)(Cl)Cl)c(Cl)c1 | Soluble | > 31.2 µM | 0.9 µM | > 34.7 |  |
| Cc1ccc(Sc2nc3ccccc3nc2C(Cl)(Cl)Cl)cc1 | Soluble | 69.7 µM | 1.5 µM | 46.5 |  |
| Clc1cccc(Sc2nc3ccccc3nc2C(Cl)(Cl)Cl)c1Cl | Soluble | 34.6 µM | 0.31 µM | 112 |  |

— ChEMBL document CHEMBL4828728, “Antiplasmodial 2-thiophenoxy-3-trichloromethyl quinoxalines target the apicoplast of Plasmodium falciparum” (Eur J Med Chem, 2021)
